What was measured:
[1] = target: T1, Bromodomain-containing protein 4 (Homo sapiens, UniProt O60885); experiment: Inhibition of BRD4-BD2 (333 to 460 residues) (unknown origin) using histone H4 peptide as substrate preincubated for 15 mins followed by addition of substrate measured after 60 mins by AlphaScreen assay
[2] = target: T1, Bromodomain-containing protein 4; experiment: Inhibition of BRD4-BD1 (44 to 168 residues) (unknown origin) using histone H4 peptide as substrate preincubated for 15 mins followed by addition of substrate measured after 60 mins by AlphaScreen assay
K562 = experiment: Antiproliferative activity against BRD4-independent human K562 cells after 72 hrs by CCK8 assay; type: functional, cell-based; conditions: K562, 72 h
Procedure, shortened: (§1)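 Cells seeded at 1 × 10^4 per well in 100 µL IMDM with 20% FBS. After 12 h, triple-diluted compound series added in 50 µL. Read 72 h after seeding: CCK-8 reagent added, 4 h at 37 °C, absorbance at 450 nm, blank-corrected relative to untreated control. IC50 fitted from the curve. Means ± SD from three independent experiments.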

MV4-11 = experiment: Antiproliferative activity against BRD4-sensitive human MV411 cells after 72 hrs by CCK8 assay; type: functional, cell-based; conditions: MV4-11, 72 h; procedure, shortened: as §1
HL-60 = experiment: Antiproliferative activity against BRD4-sensitive human HL60 cells after 72 hrs by CCK8 assay; type: functional, cell-based; conditions: HL-60, 72 h; procedure, shortened: as §1
[3] = target: T1, Bromodomain-containing protein 4; experiment: Inhibition of recombinant human His-tagged BRD4-BD1 expressed in bacteria using biotinylated H4-tetraacetyl peptide as substrate after 20 mins by AlphaScreen assay

SMILES | IC50 [1] | IC50 [2] | IC50 (K562) | IC50 (MV4-11) | IC50 (HL-60) | Ki [3]
COc1cccc(CNc2cccc(Oc3ccc(S(C)(=O)=O)cc3-c3cn(C)c(=O)c4cncn34)c2)c1 | 0.19 µM | 0.43 µM | > 10 µM | 1.16 µM | 1.53 µM | –
CCS(=O)(=O)c1ccc(Oc2cccc(NS(=O)(=O)c3ccc(OC)cc3)c2)c(-c2cn(C)c(=O)c3cncn23)c1 | 0.14 µM | 0.2 µM | – | – | – | –
CCS(=O)(=O)c1ccc(Oc2cccc(NCc3ccc(C#N)cc3)c2)c(-c2cn(C)c(=O)c3cncn23)c1 | 0.076 µM | 0.13 µM | > 10 µM | 0.18 µM | 0.57 µM | –
CC(=O)Nc1ccc(CNc2cccc(Oc3ccc(S(C)(=O)=O)cc3-c3cn(C)c(=O)c4cncn34)c2)cc1 | 0.18 µM | 0.38 µM | – | – | – | –
Cn1cc(-c2cc(S(C)(=O)=O)ccc2Oc2cccc(NCc3ccc(F)cc3)c2)n2cncc2c1=O | 0.32 µM | 0.68 µM | > 10 µM | 0.95 µM | 1.4 µM | –
CCS(=O)(=O)c1ccc(Oc2cccc(NS(=O)(=O)c3cccs3)c2)c(-c2cn(C)c(=O)c3cncn23)c1 | 0.28 µM | 0.39 µM | – | – | – | –
CCS(=O)(=O)Nc1ccc(Oc2ccc(F)cc2F)c(-c2cn(C)c(=O)c3[nH]ccc23)c1 [MIVEBRESIB] | 0.069 µM | 0.074 µM | > 10 µM | 0.07 µM | 0.09 µM | 0.015 µM
CCS(=O)(=O)c1ccc(Oc2cccc(NS(=O)(=O)c3ccccc3F)c2)c(-c2cn(C)c(=O)c3cncn23)c1 | 0.17 µM | 0.24 µM | – | – | – | –
Cn1cc(-c2cc(S(C)(=O)=O)ccc2Oc2cccc(NCc3ccc(C#N)cc3)c2)n2cncc2c1=O | 0.18 µM | 0.35 µM | > 10 µM | 4.2 µM | 6.1 µM | –
Cn1cc(-c2cc(S(C)(=O)=O)ccc2Oc2ccc(F)cc2F)n2cncc2c1=O | 0.58 µM | 0.52 µM | > 10 µM | 1.85 µM | 2.86 µM | –
CCS(=O)(=O)c1ccc(Oc2cccc(NCc3ccc(NC(C)=O)cc3)c2)c(-c2cn(C)c(=O)c3cncn23)c1 | 0.04 µM | 0.13 µM | > 10 µM | 0.17 µM | 2.86 µM | –
CCS(=O)(=O)c1ccc(Oc2ccc(F)cc2)c(-c2cn(C)c(=O)c3cncn23)c1 | 0.22 µM | 0.2 µM | > 10 µM | 0.78 µM | 0.94 µM | –
Cc1sc2c(c1C)C(c1ccc(Cl)cc1)=N[C@@H](CC(=O)OC(C)(C)C)c1nnc(C)n1-2 | – | – | 9.12 µM | 0.08 µM | 0.11 µM | –
CCS(=O)(=O)c1ccc(Oc2ccc(F)cc2F)c(-c2cn(C)c(=O)c3cncn23)c1 | 0.26 µM | 0.24 µM | > 10 µM | 0.41 µM | 0.62 µM | –

From ChEMBL document CHEMBL4038277, “Design, synthesis and biological evaluation of 7-methylimidazo[1,5-a]pyrazin-8(7H)-one derivatives as BRD4 inhibitors” (Bioorg Med Chem, 2017)
